Results: ChEMBL document CHEMBL4689842, “EUbOPEN Chemogenomics Library wave 1” (2021)
Where “and” joins values, the source holds several entries; their conditions need not be identical. Equal values may be shown once.

How the values were obtained:
Format in all cases: toxicity, cell-based
Fibroblast = experiment: Multiplex assay against human fibroblast
Outline: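 Live cells were stained at seeding with Hoechst33342, BioTracker Green Microtubule Cytoskeleton Dye, MitoTracker Red and Annexin V Alexa Fluor 680. Following compound addition, they were imaged on a CQ1 microscope at 37°C and 5% CO2 and gated by CellPathfinder machine learning into Hoechst high-intensity objects or normal cells, with normal cells split into healthy, pyknosed or fragmented nuclei and pyknosed cells into mitotic or apoptotic. Tubulin, mitochondrial-mass and membrane-permeability phenotypes are per cents of healthy-nucleus cells.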

U2OS = experiment: Incucyte cell viability with U2OS; details: human, 10 µM, compound concentration 10 uM; further: filed as whole numbers so only -1 and 0 and 1 occur
HEK-293T = experiment: Incucyte cell viability with HEK293T; details: human, 10 µM, compound concentration 10 uM; further: filed as whole numbers so only -1 and 0 and 1 occur
[1] = 12 h, 1 µM, compound concentration 1 uM, replicate 1
[2] = 12 h, 1 µM, compound concentration 1 uM, replicate 2
[3] = 12 h, 10 µM, compound concentration 10 uM, replicate 1
[4] = 12 h, 10 µM, compound concentration 10 uM, replicate 2
[5] = 24 h, 1 µM, compound concentration 1 uM, replicate 1
[6] = 24 h, 1 µM, compound concentration 1 uM, replicate 2
[7] = 24 h, 10 µM, compound concentration 10 uM, replicate 1
[8] = 24 h, 10 µM, compound concentration 10 uM, replicate 2
[9] = 48 h, 1 µM, compound concentration 1 uM, replicate 1
[10] = 48 h, 1 µM, compound concentration 1 uM, replicate 2
[11] = 48 h, 10 µM, compound concentration 10 uM, replicate 1
[12] = 48 h, 10 µM, compound concentration 10 uM, replicate 2
[13] = 0 h, replicate number 1, timepoint 0 hours
[14] = 6 h, replicate number 1, timepoint 6 hours
[15] = 12 h, replicate number 1, timepoint 12 hours
[16] = 18 h, replicate number 1, timepoint 18 hours
[17] = 24 h, replicate number 1, timepoint 24 hours

CS(=O)(=O)N1CCCC(NC(=O)[C@H](CCC2CCCCC2)NC(=O)c2ccc(CNC(=O)c3cnc4ccccn34)cc2)C1 (stereo partly specified) [SR-302]
Population Apoptotic (%) (Fibroblast; [1]): 63% [middle of 4 runs]
Population Fragmented Nuclei (%) (Fibroblast; [1]): 16% and 17% and 20%
Population Healthy Nuclei (%) (Fibroblast; [1]): 42% [middle of 4 runs]
Population Hoechst High Intensity Objects (%) (Fibroblast; [1]): 15% [middle of 4 runs]
Population Membrane Permeable-Phenotype (%) (Fibroblast; [1]): 31% and 23%
Population Mitochondria Different-Phenotype (%) (Fibroblast; [1]): 10% [middle of 4 runs]
Population Mitotic Cells (%) (Fibroblast; [1]): 42% [middle of 4 runs]
Population Normal (%) (Fibroblast; [1]): 85% and 84% and 80% and 87%
Population Pyknosed Nuclei (%) (Fibroblast; [1]): 55% and 40% and 41%
Population Apoptotic (%) (Fibroblast; [2]): 40% and 33% and 20%
Population Healthy Nuclei (%) (Fibroblast; [2]): 81% [middle of 4 runs]
Population Membrane Permeable-Phenotype (%) (Fibroblast; [2]): 0% and 7% and 2%
Population Mitochondria Different-Phenotype (%) (Fibroblast; [2]): 6% and 7% and 9%
Population Mitotic Cells (%) (Fibroblast; [2]): 60% and 66% and 80%
Population Normal (%) (Fibroblast; [2]): 75% and 93% and 83% and 97%
Population Pyknosed Nuclei (%) (Fibroblast; [2]): 12% [middle of 4 runs]
Total Cell Count (Fibroblast; [2]): 84 and 98 and 59
Population Apoptotic (%) (Fibroblast; [3]): 56% [middle of 4 runs]
Population Fragmented Nuclei (%) (Fibroblast; [3]): 26% [middle of 4 runs]
Population Healthy Nuclei (%) (Fibroblast; [3]): 20% and 32% and 52%
Population Hoechst High Intensity Objects (%) (Fibroblast; [3]): 11% and 19% and 9%
Population Membrane Permeable-Phenotype (%) (Fibroblast; [3]): 20% [middle of 4 runs]
Population Mitotic Cells (%) (Fibroblast; [3]): 48% [middle of 4 runs]
Population Normal (%) (Fibroblast; [3]): 88% and 80% and 91%
Population Pyknosed Nuclei (%) (Fibroblast; [3]): 51% [middle of 4 runs]
Population Tubulin-Different-Phenotype (%) (Fibroblast; [3]): 86% [middle of 4 runs]
Total Cell Count (Fibroblast; [3]): 137 [middle of 4 runs]
Population Apoptotic (%) (Fibroblast; [4]): 71% [middle of 4 runs]
Population Healthy Nuclei (%) (Fibroblast; [4]): 34% and 80% and 83%
Population Membrane Permeable-Phenotype (%) (Fibroblast; [4]): 18% and 23% and 11%
Population Normal (%) (Fibroblast; [4]): 66% and 92% and 93% and 96%
Population Pyknosed Nuclei (%) (Fibroblast; [4]): 17% and 7% and 9%
Population Tubulin-Different-Phenotype (%) (Fibroblast; [4]): 91% [middle of 4 runs]
Total Cell Count (Fibroblast; [4]): 77 [middle of 4 runs]
Population Apoptotic (%) (Fibroblast; [5]): 72% [middle of 4 runs]
Population Fragmented Nuclei (%) (Fibroblast; [5]): 25% [middle of 4 runs]
Population Healthy Nuclei (%) (Fibroblast; [5]): 51% [middle of 4 runs]
Population Hoechst High Intensity Objects (%) (Fibroblast; [5]): 17% [middle of 4 runs]
Population Mitochondria Different-Phenotype (%) (Fibroblast; [5]): 7% [middle of 4 runs]
Population Mitotic Cells (%) (Fibroblast; [5]): 40% [middle of 4 runs]
Population Normal (%) (Fibroblast; [5]): 85% and 77% and 82% and 83%
Population Pyknosed Nuclei (%) (Fibroblast; [5]): 28% [middle of 4 runs]
Population Membrane Permeable-Phenotype (%) (Fibroblast; [6]): 0% and 5% and 1%
Population Mitochondria Different-Phenotype (%) (Fibroblast; [6]): 6% and 8% and 4%
Population Mitotic Cells (%) (Fibroblast; [6]): 66% [middle of 4 runs]
Population Normal (%) (Fibroblast; [6]): 76% and 95%
Total Cell Count (Fibroblast; [6]): 97 [middle of 4 runs]
Population Apoptotic (%) (Fibroblast; [7]): 57% [middle of 4 runs]
Population Fragmented Nuclei (%) (Fibroblast; [7]): 24% [middle of 4 runs]
Population Healthy Nuclei (%) (Fibroblast; [7]): 37% and 27% and 59%
Population Hoechst High Intensity Objects (%) (Fibroblast; [7]): 10% [middle of 4 runs]
Population Mitotic Cells (%) (Fibroblast; [7]): 51% [middle of 4 runs]
Population Normal (%) (Fibroblast; [7]): 100% and 89% and 80% and 92%
Population Pyknosed Nuclei (%) (Fibroblast; [7]): 51% [middle of 4 runs]
Population Tubulin-Different-Phenotype (%) (Fibroblast; [7]): 82% [middle of 4 runs]
Population Apoptotic (%) (Fibroblast; [8]): 55% [middle of 4 runs]
Population Membrane Permeable-Phenotype (%) (Fibroblast; [8]): 16% [middle of 4 runs]
Population Mitochondria Different-Phenotype (%) (Fibroblast; [8]): 75% [middle of 4 runs]
Population Mitotic Cells (%) (Fibroblast; [8]): 45% [middle of 4 runs]
Population Normal (%) (Fibroblast; [8]): 62% and 88% and 95% and 94%
Population Pyknosed Nuclei (%) (Fibroblast; [8]): 24% and 15% and 13%
Population Tubulin-Different-Phenotype (%) (Fibroblast; [8]): 72% [middle of 4 runs]
Total Cell Count (Fibroblast; [8]): 88 [middle of 4 runs]
Population Apoptotic (%) (Fibroblast; [9]): 58% and 70% and 55%
Population Fragmented Nuclei (%) (Fibroblast; [9]): 42% and 31% and 22%
Population Healthy Nuclei (%) (Fibroblast; [9]): 40% and 46% and 52%
Population Hoechst High Intensity Objects (%) (Fibroblast; [9]): 18% and 24% and 20%
Population Membrane Permeable-Phenotype (%) (Fibroblast; [9]): 14% and 36% and 20%
Population Mitochondria Different-Phenotype (%) (Fibroblast; [9]): 7% and 13% and 5%
Population Mitotic Cells (%) (Fibroblast; [9]): 41% and 30% and 44%
Population Normal (%) (Fibroblast; [9]): 81% and 75% and 79%
Population Pyknosed Nuclei (%) (Fibroblast; [9]): 17% and 21% and 24%
Population Tubulin-Different-Phenotype (%) (Fibroblast; [9]): 42% and 59% and 28%
Total Cell Count (Fibroblast; [9]): 86 and 62 and 93
Population Fragmented Nuclei (%) (Fibroblast; [10]): 19% and 14% and 23%
Population Healthy Nuclei (%) (Fibroblast; [10]): 79% and 82% and 72%
Population Hoechst High Intensity Objects (%) (Fibroblast; [10]): 13% and 8% and 15%
Population Membrane Permeable-Phenotype (%) (Fibroblast; [10]): 9% and 7%
Population Mitochondria Different-Phenotype (%) (Fibroblast; [10]): 0% and 4%
Population Normal (%) (Fibroblast; [10]): 86% and 91% and 84%
Total Cell Count (Fibroblast; [10]): 105 and 83 and 107
Population Apoptotic (%) (Fibroblast; [11]): 53% and 87% and 50%
Population Fragmented Nuclei (%) (Fibroblast; [11]): 31% and 64% and 30%
Population Healthy Nuclei (%) (Fibroblast; [11]): 47% and 22% and 30%
Population Hoechst High Intensity Objects (%) (Fibroblast; [11]): 27% and 36% and 28%
Population Mitochondria Different-Phenotype (%) (Fibroblast; [11]): 33% and 50% and 53%
Population Normal (%) (Fibroblast; [11]): 72% and 63% and 71%
Population Tubulin-Different-Phenotype (%) (Fibroblast; [11]): 70% and 64% and 92%
Total Cell Count (Fibroblast; [11]): 87 and 97 and 118
Population Apoptotic (%) (Fibroblast; [12]): 66% and 44%
Population Fragmented Nuclei (%) (Fibroblast; [12]): 35% and 26% and 27%
Population Healthy Nuclei (%) (Fibroblast; [12]): 60% and 65% and 62%
Population Membrane Permeable-Phenotype (%) (Fibroblast; [12]): 7% and 5%
Population Mitochondria Different-Phenotype (%) (Fibroblast; [12]): 37% and 45%
Population Mitotic Cells (%) (Fibroblast; [12]): 33% and 55%
Population Normal (%) (Fibroblast; [12]): 98% and 90%
Population Pyknosed Nuclei (%) (Fibroblast; [12]): 4% and 7% and 10%
Population Tubulin-Different-Phenotype (%) (Fibroblast; [12]): 91% and 93% and 96%
Total Cell Count (Fibroblast; [12]): 133 and 139
Growth Rate (U2OS; [13]): 0
Growth Rate (U2OS; [14]): 1
Growth Rate (U2OS; 6 h, replicate number 2, timepoint 6 hours): 0
Growth Rate (U2OS; [15]): 0
Growth Rate (U2OS; [16]): 0
Growth Rate (U2OS; 18 h, replicate number 2, timepoint 18 hours): 1
Growth Rate (U2OS; [17]): 0
Growth Rate (HEK-293T; [13]): 0
Growth Rate (HEK-293T; [14]): 0
Growth Rate (HEK-293T; [15]): 0
Growth Rate (HEK-293T; [16]): 0
Growth Rate (HEK-293T; [17]): 0
